KCNK3 block: human KCNK3 channel inhibitors, primary screen, CHO cells, FluxOR thallium flux, B-score | Potassium channel subfamily K member 3 (Homo sapiens), O14649 | FluxOR fluorescence; stronger effect = lower value | B-score at 10 µM | 340,000 compounds, 0.84% hits | AID 602410, 2012;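 active = B-score under library mean minus 4 SD, starting fluorescence ratio at most library mean plus 5 SD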;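 note: more negative B-score means stronger inhibition of thallium flux through KCNK3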
Kir21 block: inhibitors of mouse Kir2.1 inward-rectifier potassium channel; Inward rectifier potassium channel 2 (Mus musculus), P35561; HEK293-Kir2.1, FluxOR thallium flux fluorescence; stronger effect = lower value; B-score at 10 µM; 310,000 compounds, 0.85% hits; AID 1672, 2009;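 active = fluorescence ratio B-score at or below minus 3 SD of library scores, with starting-brightness B-score within 2 SD, cut at about -4.2 in these data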;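 note: channel flux triggered by added potassium and thallium sulfate stimulus; B-score of peak minus minimum fluorescence over baseline after thallium stimulus; more negative B-score means stronger Kir2.1 block with less thallium influx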
hERG rescue: hERG rescue from dofetilide block, primary screen, cell-based, CHO-hERG, FluxOR thallium flux, dofetilide IC70. Voltage-gated inwardly rectifying potassium channel KCNH2 (Homo sapiens), Q12809. activation (rescue from dofetilide block), less the hit threshold, % at 10 µM. dofetilide IC70 present. 310,000 compounds, 0.51% hits;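 active = activation above the mean of controls blocked by dofetilide plus 5 SD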;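 note: thallium influx through hERG after potassium depolarization seen as dye fluorescence rise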
KCNQ1 act: potentiators or activators of KCNQ1 channel, primary screen, cell-based, thallium flux, high-throughput | CHO-K1 KCNQ1, thallium flux FluxOR fluorescence; stronger effect = higher value | 310,000 compounds, 0.35% hits | B-score at 10 µM | Potassium voltage-gated channel subfamily KQT member 1 (Homo sapiens), P51787;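 active = fluorescence ratio B-score, a plate-corrected score, at least three library SD, with initial intensity B-score within 5 SD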
Target sequence (P51787 whole entry, looked up): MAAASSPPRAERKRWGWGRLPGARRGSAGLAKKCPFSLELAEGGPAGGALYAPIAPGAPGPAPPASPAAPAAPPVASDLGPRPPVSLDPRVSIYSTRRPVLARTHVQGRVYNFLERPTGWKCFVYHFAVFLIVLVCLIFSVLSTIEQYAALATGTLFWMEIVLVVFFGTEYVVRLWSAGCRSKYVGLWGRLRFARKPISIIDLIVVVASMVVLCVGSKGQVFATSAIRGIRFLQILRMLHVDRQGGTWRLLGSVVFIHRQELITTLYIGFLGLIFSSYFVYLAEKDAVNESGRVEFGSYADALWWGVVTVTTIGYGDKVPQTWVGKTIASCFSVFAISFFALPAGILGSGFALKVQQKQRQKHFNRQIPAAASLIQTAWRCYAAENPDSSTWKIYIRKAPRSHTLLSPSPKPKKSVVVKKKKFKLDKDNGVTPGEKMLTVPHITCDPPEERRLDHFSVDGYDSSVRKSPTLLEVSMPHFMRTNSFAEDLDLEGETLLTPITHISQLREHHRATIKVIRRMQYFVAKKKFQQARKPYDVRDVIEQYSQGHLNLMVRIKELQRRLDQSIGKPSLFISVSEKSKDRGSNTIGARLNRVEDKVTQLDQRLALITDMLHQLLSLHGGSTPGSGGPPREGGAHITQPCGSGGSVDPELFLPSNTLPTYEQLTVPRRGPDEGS
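Test system: CHO-K1 cells stably expressing KCNQ1 / Medium: assay buffer / Also added: depolarizing K+/Tl+ stimulus, K2SO4 and Tl2SO4 each 12.5 mM in 5x stock / Incubation: 90 min dye loading and 20 min compound exposure, both at room temperature / Signal: thallium influx via FluxOR fluorescence, kinetic imaging / Evaluation: B score of baseline-normalized fluorescence ratio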
KCNK9 block: KCNK9 potassium channel inhibitors, primary screen, HEK293 cells, thallium flux; Potassium channel subfamily K member 9 (Homo sapiens), Q9NPC2; FluxOR thallium flux fluorescence; stronger effect = lower value; B-score at 10 µM; 310,000 compounds, 1.2% hits;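 active = ratio B-score over 3 SD below the library mean, with starting fluorescence within 5 SD of its mean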;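 note: negative B-score means less thallium flux so channel inhibition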
KCNQ1 inh: inhibitors of human KCNQ1 channel, primary screen, cell-based, thallium flux, high-throughput; CHO-K1 KCNQ1, FluxOR thallium flux fluorescence; stronger effect = higher value; 310,000 compounds, 1.3% hits; B-score at 10 µM; AID 2642, 2010;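 active = compounds whose thallium flux B-score, printed positive for inhibition, exceeds three library SD while starting fluorescence stays within three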;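 note: channel opened by potassium depolarization with thallium stimulus after 20 min compound exposure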
Active calls of the source: *; i = inactive; . = no result shown. This is a sample that favours compounds with a hit; in the whole collection about 3.7% have one here.

SMILES	KCNK3 block	Kir21 block	hERG rescue	KCNQ1 act	KCNK9 block	KCNQ1 inh
CCOC(=O)c1c(CSc2ccccc2)n(C)c2cc(Br)c(O)c(CN(C)C)c12	i	-1.2	-20	i	-6.7*	i
CN1CCC(NCCC(c2ccc(F)cc2)c2ccc(Cl)cc2)CC1 (configuration not stated)	i	-6.7*	-9	i	i	i
Cc1cc(/C=C2/SC(=S)N(c3cccc(C(F)(F)F)c3)C2=O)c(C)n1-c1cccnc1	i	0.1	-4	i	i	6*
COc1ccccc1N1CCN(CC(=O)Nc2ccccc2C(=O)NC(C)c2ccccc2)CC1 (configuration not stated)	i	.	.	.	.	.
CCOc1ccc(CCNC(=O)c2ccc(CS(=O)Cc3ccccc3Cl)o2)cc1 (configuration not stated)	i	-4.3*	-18	i	i	i
O=C(CCN1C(=O)/C(=C\c2ccccc2Cl)SC1=S)Nc1cccnc1	i	2.7	-27	i	i	i
CCOC(=O)c1c(C)oc2c1c(C(c1cccnc1)N1CCCCC1)c(O)c1ccccc12 (configuration not stated)	i	-0.78	-7	i	i	6*
COc1cc(/C=N/N2C(=O)CSC2=S)cc(Br)c1O	-9.4*	.	.	.	.	.
Cc1cccc(-n2c(N)c(-c3nc4ccccc4n3C)c3nc4ccccc4nc32)c1	-8.8*	-0.09	-14	i	i	i
COc1cc(NC(=O)CSc2nc3[nH]c(=O)cc(O)c3s2)cc(OC)c1OC	i	.	.	.	.	.
Cc1cc(NC(=O)CSCC(=O)Nc2ccccc2Oc2ccccc2)no1	i	-4.8*	-9	i	i	i
Clc1ccc(Cl)c(OCCCCNCc2ccccc2)c1	i	-12*	-16	i	i	i
O=C1C=C(c2ccc(F)nc2)CCC1	i	0.61	-5	i	i	i
CCOc1nc2ccccc2cc1C=O	i	0.85	7.1*	11*	i	i
CCc1ccc(C(=O)NC(=S)NCc2cccnc2)cc1	i	0.95	-11	i	i	i
N#Cc1nc(Cc2cccc3ccccc23)oc1N1CCCCC1	i	0.02	-8	i	i	6*
Clc1ccc(CN2CCC(c3nc4ccc(Cl)cc4[nH]3)CC2)cc1	i	-8*	-13	i	i	i
CCOC(=O)c1c(C)[nH]c(N=Nc2ccc(C)cc2)c1C	i	-0.18	-5	i	i	i
COC(=O)[C@@]1(Cc2ccccc2)[C@H]2C(=O)N(C)C(=O)[C@H]2[C@H]2CN=C(SCc3ccccc3)N21	i	.	.	.	.	.
CCCN(C(=O)CSc1nnc2ccccn12)C1CCS(=O)(=O)C1 (configuration not stated)	i	.	.	.	.	.
COC(=O)c1ccccc1CSc1nsc(/C=C/N(C)C)c1C#N	i	-0.12	-20	i	i	6*
CCOC(=O)CCN(c1ccccc1)S(=O)(=O)c1ccc(-c2ccc(=O)[nH]n2)s1	i	-0.3	-7	i	i	i
CCOc1ccc(C=NC23CN4CN(CN(C4)C2)C3)cc1	i	-0.43	12*	i	i	i
CC(C)=CCC/C(C)=C/CC(C)(C)CNCCN1CCNCC1	.	-8.2*	-8	i	i	i
CC1CCC(NC(=O)CSc2nncn2C)CC1 (configuration not stated)	i	.	.	.	.	.
Cc1ccc(C)c(OCCC(=O)Nc2ccc3c(c2)OCO3)c1	i	.	.	.	.	.
Cc1nc(N2CCN(C)CC2)c2c(C)c(C(=O)Nc3ccc(C)c(F)c3)sc2n1	i	-6*	-10	i	i	i

From PubChem
